The results in this text go back to ChEMBL document CHEMBL1127616, “Synthesis, structural characterization, and antitumor properties of a novel class of large-ring platinum(II) chelate complexes incorporating the cis-1,4-diaminocyclohexane ligand in a unique locked boat conformation” (J Med Chem, 1994).

Holding throughout (assay type): functional, organism-based
Test [1] relates to L1210. Description: Tested for in vivo weight change against murine L1210 leukemia at the dose of 5.0 mg/kg per injection in experiment 2. The settings on record: Mus musculus. The procedure, abridged: (§1)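 Leukemia life-span assays used CD2F1 (Balb/c × DBA/2F1) mice weighing 18–22 g. Cells were inoculated IP on day 0, and compounds in 0.9% saline were given IP, dosed by average cage weight. Weight change is the difference in mean group weight between the last and first treatment days.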

The test system of test [2] is L1210. Put plainly: Tested for in vivo weight change against murine L1210 leukemia at the dose of 6.0 mg/kg per injection in experiment 1. The settings on record: Mus musculus. In a few lines: as §1
The test system of test [3] is L1210. Description: Tested for the ratio of number of survivors / total number after 60 days at the dose of 5.0 mg/kg per injection against murine leukemia L1210 experiment 2. Particulars: Mus musculus. The procedure, abridged:
(§2)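 CD2F1 (Balb/c × DBA/2F1) mice, 18–22 g, randomized and inoculated IP with counted leukemia cells on day 0, then re-randomized. Three IP treatments, dissolved in 0.9% saline and dosed on average cage weight, with dose in mg/kg per injection across a full toxic-to-ineffective range. Median life span and %T/C were recorded. Survivors at 60 days were counted as cured and excluded from %T/C.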

Test [4] deals with L1210. Put plainly: Tested for in vivo weight change against murine L1210 Pt-resistant leukemia at the dose of 10 mg/kg per injection in experiment 2. Particulars: Mus musculus. In a few lines: as §1
Test [5] relates to L1210. Put plainly: Tested for median life span against solid tumor L1210 leukemia at 4.0 mg/kg per injection in experiment 1. The settings on record: Mus musculus. The procedure, abridged:
(§3)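 CD2F1 mice weighing 18–22 g were inoculated IP with leukemia cells on day 0. Compounds in 0.9% saline were given IP in three injections, dosed by average cage weight, over a dose range from toxic to ineffective. Median life span was recorded, with cause of death assessed at necropsy and 60-day survivors counted as cured.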

The subject of test [6] is L1210. Description: Tested for the ratio of treated and control against solid tumor murine L1210 leukemia 4.0 mg/kg per injection in experiment 1; T/C. Particulars: Mus musculus. In a few lines: (§4)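 Murine leukemia life span assay in CD2F1 (Balb/c × DBA/2F1) mice, 18–22 g, randomized, with IP tumor cell inoculation on day 0. Depending on the model, the inoculum was 1 × 10^4 cells with IP dosing on days 3, 7 and 11, or 1 × 10^6 cells with IP dosing on days 1, 5 and 9. Drug was given in 0.9% saline, mg/kg per injection, by average cage weight. Read-outs were median day of death and %T/C. Mice alive 60 days after treatment counted as cured and were excluded.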

Test [7] has as its system L1210. Description: Tested for the ratio of treated and control against solid tumor murine L1210 leukemia 6.0 mg/kg per injection in experiment 1; T/C. The settings on record: Mus musculus. The procedure, abridged: as §4
The subject of test [8] is L1210. Put plainly: Tested for the ratio of treated and control against solid tumor murine L1210 Pt-resistant leukemia 6.0 mg/kg per injection; T/C. Particulars: Mus musculus. In a few lines:
as §4

For a further test, the system named is M5076. Description: Tested for net cell kill tumor burden reduction during therapy at the dose 9.0 mg/kg in M5076 sarcoma. On the set-up: dose 9 mg/kg. Particulars: Mus musculus. The procedure, abridged: (§5)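 Solid tumor growth delay assay; B16 melanoma and M5076 sarcoma were run in B6C3F1 (C57BL/6 × C3HF1) mice of 18–22 g. Tumor fragments were implanted SC on day 0, then drug in 0.9% saline was given IP on days 1, 5, 9 or days 3, 7, 11, mg/kg per injection. T − C is the difference in days for treated and control tumors to reach 750 mg. Net log cell kill is tumor burden reduction during therapy. Cured mice were excluded.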

Test [9] concerns Mus musculus. Description: Tested for the ratio of number of survivors / total number after 60 days at the dose of 5.0 mg/kg per injection against murine leukemia P388. In a few lines: as §2
The test system of test [10] is Mus musculus. Put plainly: Tested for median life span against solid tumor P388 Pt-resistant leukemia at 5.0 mg/kg per injection. In a few lines:
as §4

In test [11] the test system is Mus musculus. Put plainly: Tested for median life span against solid tumor P388 leukemia at 5.0 mg/kg per injection. In a few lines:
as §4

For test [12], the system named is Mus musculus. Description: Tested for net cell kill tumor burden reduction during therapy at the dose 9.0 mg/kg in B16 melanoma. On the set-up: dose 9 mg/kg. The procedure, abridged: as §5
Test [13] deals with Mus musculus. Put plainly: tested for in vivo weight change against murine M5076 sarcoma at the dose of 9.0 mg/kg per injection. The procedure, abridged: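 Host weight change in the SC M5076 sarcoma growth delay test in B6C3F1 mice. Drug was given IP in 0.9% saline, mg/kg per injection. Weight change is the maximum treatment-related weight loss.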
For test [14], the system named is L1210. Description: Tested for median life span against solid tumor L1210 Pt-resistant leukemia at 1.5 mg/kg per injection in experiment 1. Particulars: Mus musculus. In a few lines:
as §3

The test system of test [15] is L1210. Put plainly: Tested for median life span against solid tumor L1210 leukemia at 1.5 mg/kg per injection in experiment 1. Particulars: Mus musculus. In a few lines: as §3
Test [16] relates to L1210. Description: Tested for in vivo weight change against murine L1210 Pt-resistant leukemia at the dose of 3.0 mg/kg per injection in experiment 1. The settings on record: Mus musculus. In a few lines:
as §1

For test [17], the system named is L1210. Put plainly: Tested for in vivo weight change against murine L1210 leukemia at the dose of 3.0 mg/kg per injection in experiment 1. The settings on record: Mus musculus. In a few lines: as §1
Test [18] deals with L1210. Description: Tested for median life span against solid tumor L1210 leukemia at 1.6 mg/kg per injection in experiment 2. Particulars: Mus musculus. In a few lines:
as §3

The subject of test [19] is L1210. Description: Tested for the ratio of treated and control against solid tumor murine L1210 leukemia 3.0 mg/kg per injection in experiment 1; T/C. The settings on record: Mus musculus. In a few lines: as §4
Test [20] concerns L1210. Description: Tested for the ratio of treated and control against solid tumor murine L1210 Pt-resistant leukemia 1.6 mg/kg per injection in experiment 2; T/C. Particulars: Mus musculus. The procedure, abridged:
as §4

Test [21] concerns L1210. Put plainly: Tested for the ratio of treated and control against solid tumor murine L1210 leukemia 1.6 mg/kg per injection in experiment 2; T/C. The settings on record: Mus musculus. In a few lines:
as §4

Test [22] deals with L1210. Description: Tested for the ratio of treated and control against solid tumor murine L1210 leukemia 2.5 mg/kg per injection in experiment 2; T/C. The settings on record: Mus musculus. The procedure, abridged:
as §4

Test [23] concerns L1210. Description: Tested for the ratio of number of survivors / total number after 60 days at the dose of 1.5 mg/kg per injection against murine leukemia L1210 experiment 1. Particulars: Mus musculus. The procedure, abridged:
as §2

Test [24] has as its system Mus musculus. Description: Tested for the ratio of number of survivors / total number after 60 days at the dose of 2.3 mg/kg per injection against murine P388 Pt-resistant leukemia. In a few lines: as §2
The test system of test [25] is Mus musculus. Description: Tested for the ratio of number of survivors / total number after 60 days at the dose of 2.3 mg/kg per injection against murine leukemia P388 experiment 2. In a few lines:
as §2

In test [26] the test system is Mus musculus. Put plainly: Tested for median life span against solid tumor P388 Pt-resistant leukemia at 3.7 mg/kg per injection. The procedure, abridged: as §4
The test system of test [27] is Mus musculus. Description: Tested for the ratio of treated and control tumor to reach 750 mg against murine solid tumor M5076 sarcoma 4.0 mg/kg per injection. In a few lines: as §5
For test [28], the system named is Mus musculus. Put plainly: Tested for in vivo weight change against murine P388 leukemia at the dose of 2.3 mg/kg per injection in experiment 2. In a few lines:
as §1

Test [29] relates to Mus musculus. Description: Tested for in vivo weight change against murine P388Pt-resistant leukemia at the dose of 2.3 mg/kg per injection. In a few lines: as §1
Test [30] has as its system Mus musculus. Put plainly: Tested for median life span against solid tumor P388 Pt-resistant leukemia at 2.3 mg/kg per injection. In a few lines:
as §2

For test [31], the system named is Mus musculus. Put plainly: Tested for net cell kill tumor burden reduction during therapy at the dose 4.0 mg/kg in B16 melanoma. On the set-up: dose 4 mg/kg. The procedure, abridged:
as §5

For test [32], the system named is Mus musculus. Put plainly: Tested for the ratio of treated and control against solid tumor murine P388 Pt-resistant leukemia 3.7 mg/kg per injection; T/C. The procedure, abridged:
as §4

Test [33] deals with Mus musculus. Description: Tested for the ratio of treated and control against solid tumor murine P388 leukemia 2.3 mg/kg per injection in experiment 2; T/C. The procedure, abridged:
as §4

Test [34] deals with L1210. Description: Tested for in vivo weight change against murine L1210 Pt-resistant leukemia at the dose of 1.6 mg/kg per injection in experiment 2. Particulars: Mus musculus. The procedure, abridged:
as §1

As for CISPLATIN, the Weight change with L1210 [1] was 0.5 g; in the test on L1210 [2] it was -1.9 g; in the test with L1210 [4], -4.8 g; in the test on Mus musculus [13] it was -5.1 g. The Survivors in the test on L1210 [3] and in the test with Mus musculus [9] was 0 each time. Moreover, the MLS in the test with L1210 [5] was 19.5 days; with Mus musculus [10] it was 19.3 days; in the test on Mus musculus [11] it was 29 days. Also, the Ratio is 184% with L1210 [6], 175% in the test with L1210 [7] and 118% in the test with L1210 [8]. The Log net cell kill in the test with M5076 is 0.8; in the test on Mus musculus [12] it was -0.4.
As usually defined, the T/C is the result in the treated group divided by that in the control group, in per cent. For [Pt(cis-1,4-dach)CL2], the MLS in the test on L1210 [14] was 15.7 days; in the test on L1210 [15] it was 23 days; with L1210 [18], 21.3 days; with Mus musculus [26], 25.8 days. Moreover, the Weight change in the test with L1210 [16] is -4.3 g; with L1210 [17] it was -4.8 g; in the test with Mus musculus [28] it was -2.2 g; in the test on Mus musculus [29], -0.1 g; in the test with L1210 [34] it was 1.9 g. Besides, the Ratio came to 203% in the test on L1210 [19], 146% in the test with L1210 [20], 229% in the test on L1210 [21] and 242% in the test on L1210 [22]. Besides, the 60-day survivors in the test with L1210 [23], in the test on Mus musculus [24] and with Mus musculus [25] was 0 throughout. In addition, the T-C in the test on Mus musculus [27] worked out at 13.5 days. The substance further registered a Survivors with Mus musculus [30] of 21 days. Further, the Log net cell kill in the test on Mus musculus [31] was -0.5. In addition, the T/C in the test with Mus musculus [32] was 177%; with Mus musculus [33], 225%.
